pEC50: −log10 of the molar value.
What follows are compounds tested on ScN2a (assay: Toxicity against mouse ScN2a cells measured as less than 80% confluency after 1 week). Conditions: not given.
Format: functional
How it was run: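 RML-infected ScN2a mouse neuroblastoma cells cultured 1 week in MEM with 10% FCS, with compound renewed with medium every second day. Toxicity scored as confluency below 80% at the end of treatment.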

Point of comparison: `c1ccc2c(c1)CCc1ccccc1N2CCCN1CCN(CCNc2c3ccccc3nc3ccccc23)CC1`, Activity 500 nM. Against it:
- c1ccc2c(c1)Sc1ccccc1N2CCCN1CCN(CCCCNc2c3ccccc3nc3ccccc23)CC1 — 8-fold higher, 4000 nM
- COc1ccc2nc3cc(Cl)ccc3c(NCCCN3CCN(CCCN(c4ccccc4)c4ccccc4)CC3)c2c1 — 4-fold higher, 2000 nM
- COc1ccc2nc3cc(Cl)ccc3c(NCCCN3CCN(CCCN4c5ccccc5Sc5ccccc54)CC3)c2c1 — 5-fold higher, 2500 nM
- COc1ccc2nc3cc(Cl)ccc3c(NCCN3CCN(CCCN(c4ccccc4)c4ccccc4)CC3)c2c1 — 3-fold higher, 1500 nM
- c1ccc2c(c1)CCc1ccccc1N2CCCN1CCN(CCCCNc2c3ccccc3nc3ccccc23)CC1 — 1.5-fold higher, 750 nM
- c1ccc(N(CCCN2CCN(CCCNc3c4ccccc4nc4ccccc34)CC2)c2ccccc2)cc1 — 3-fold higher, 1500 nM
- COc1ccc2nc3cc(Cl)ccc3c(NCCCN3CCN(CCCN4c5ccccc5CCc5ccccc54)CC3)c2c1 — 3-fold higher, 1500 nM
- c1ccc(N(CCCN2CCN(CCCCNc3c4ccccc4nc4ccccc34)CC2)c2ccccc2)cc1 — 2-fold higher, 1000 nM
- COc1ccc2nc3cc(Cl)ccc3c(NCCCCN3CCN(CCCN4c5ccccc5CCc5ccccc54)CC3)c2c1 — within 1.5-fold, 400 nM
- c1ccc2c(c1)CCc1ccccc1N2CCCN1CCN(CCCNc2c3ccccc3nc3ccccc23)CC1 — 2-fold higher, 1000 nM
- c1ccc(N(CCCN2CCN(CCNc3c4ccccc4nc4ccccc34)CC2)c2ccccc2)cc1 — 2-fold higher, 1000 nM
- c1ccc2c(c1)Sc1ccccc1N2CCCN1CCN(CCNc2c3ccccc3nc3ccccc23)CC1 — 6-fold higher, 3000 nM
- COc1ccc2nc3cc(Cl)ccc3c(NCCCCN3CCN(CCCN4c5ccccc5Sc5ccccc54)CC3)c2c1 — 4-fold higher, 2000 nM
- c1ccc2c(c1)Sc1ccccc1N2CCCN1CCN(CCCNc2c3ccccc3nc3ccccc23)CC1 — 2-fold higher, 1000 nM
- COc1ccc2nc3cc(Cl)ccc3c(NCCN3CCN(CCCN4c5ccccc5CCc5ccccc54)CC3)c2c1 — 4-fold higher, 2000 nM
- COc1ccc2nc3cc(Cl)ccc3c(NCCN3CCN(CCCN4c5ccccc5Sc5ccccc54)CC3)c2c1 — 8-fold higher, 4000 nM

Compound `COc1ccc2nc3cc(Cl)ccc3c(NCCCCN3CCN(CCCN(c4ccccc4)c4ccccc4)CC3)c2c1` has an Activity greater than 1000 nM.

Each compound was assayed on ScN2a (assay: Antiprion activity in ScN2a cells assessed as complete reduction of protease-resistant scrapie prion protein). Conditions: not given.
Format: functional, Mus musculus
How it was run: (§1)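 Mouse N2a neuroblastoma cells chronically infected with RML scrapie, subcloned for high PrPSc. Grown in MEM with 10% FCS, penicillin-streptomycin and L-glutamine; compound renewed with medium every second day. Lysed day 7 (~80% confluent), proteinase K 20 µg/mL 30 min 37°C, ultracentrifuged pellet immunoblotted with anti-PrP antibody. EC50 from densitometry of five concentrations; full activity means complete loss of PK-resistant PrP; triplicate experiments.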

Point of comparison: `c1ccc2c(c1)CCc1ccccc1N2CCCN1CCN(CCNc2c3ccccc3nc3ccccc23)CC1`, Activity 75 nM. Against it:
- c1ccc2c(c1)Sc1ccccc1N2CCCN1CCN(CCCCNc2c3ccccc3nc3ccccc23)CC1 — 10-fold higher, 750 nM
- COc1ccc2nc3cc(Cl)ccc3c(NCCCN3CCN(CCCN(c4ccccc4)c4ccccc4)CC3)c2c1 — 6.7-fold higher, 500 nM
- COc1ccc2nc3cc(Cl)ccc3c(NCCCCN3CCN(CCCN(c4ccccc4)c4ccccc4)CC3)c2c1 — 6.7-fold higher, 500 nM
- COc1ccc2nc3cc(Cl)ccc3c(NCCCN3CCN(CCCN4c5ccccc5Sc5ccccc54)CC3)c2c1 — 6.7-fold higher, 500 nM
- COc1ccc2nc3cc(Cl)ccc3c(NCCN3CCN(CCCN(c4ccccc4)c4ccccc4)CC3)c2c1 — 6.7-fold higher, 500 nM
- c1ccc2c(c1)CCc1ccccc1N2CCCN1CCN(CCCCNc2c3ccccc3nc3ccccc23)CC1 — 5.3-fold higher, 400 nM
- c1ccc(N(CCCN2CCN(CCCNc3c4ccccc4nc4ccccc34)CC2)c2ccccc2)cc1 — 6.7-fold higher, 500 nM
- COc1ccc2nc3cc(Cl)ccc3c(NCCCN3CCN(CCCN4c5ccccc5CCc5ccccc54)CC3)c2c1 — 6.7-fold higher, 500 nM
- c1ccc(N(CCCN2CCN(CCCCNc3c4ccccc4nc4ccccc34)CC2)c2ccccc2)cc1 — 5.3-fold higher, 400 nM
- COc1ccc2nc3cc(Cl)ccc3c(NCCCCN3CCN(CCCN4c5ccccc5CCc5ccccc54)CC3)c2c1 — within 1.5-fold, 100 nM
- c1ccc2c(c1)CCc1ccccc1N2CCCN1CCN(CCCNc2c3ccccc3nc3ccccc23)CC1 — 6.7-fold higher, 500 nM
- c1ccc(N(CCCN2CCN(CCNc3c4ccccc4nc4ccccc34)CC2)c2ccccc2)cc1 — 2.7-fold higher, 200 nM
- c1ccc2c(c1)Sc1ccccc1N2CCCN1CCN(CCNc2c3ccccc3nc3ccccc23)CC1 — 8-fold higher, 600 nM
- COc1ccc2nc3cc(Cl)ccc3c(NCCCCN3CCN(CCCN4c5ccccc5Sc5ccccc54)CC3)c2c1 — 13-fold higher, 1000 nM
- c1ccc2c(c1)Sc1ccccc1N2CCCN1CCN(CCCNc2c3ccccc3nc3ccccc23)CC1 — 6.7-fold higher, 500 nM
- COc1ccc2nc3cc(Cl)ccc3c(NCCN3CCN(CCCN4c5ccccc5CCc5ccccc54)CC3)c2c1 — 13-fold higher, 1000 nM
- COc1ccc2nc3cc(Cl)ccc3c(NCCN3CCN(CCCN4c5ccccc5Sc5ccccc54)CC3)c2c1 — 27-fold higher, 2000 nM
- CN(C)CCCN1c2ccccc2CCc2ccccc21 [IMIPRAMINE] — 130-fold higher, 10000 nM
- CCN(CC)CCCC(C)Nc1c2ccc(Cl)cc2nc2ccc(OC)cc12 (stereo not drawn) [QUINACRINE] — 6.7-fold higher, 500 nM

These compounds were tested on ScN2a (assay: Inhibition of protease-resistant scrapie prion protein activity in ScN2a cells). Conditions: Mus musculus.
Format: functional, cell-based
How it was run: as §1

Point of comparison: `c1ccc(N(CCCN2CCN(CCCCNc3c4ccccc4nc4ccccc34)CC2)c2ccccc2)cc1`, pEC50 6.64. Against it:
- c1ccc2c(c1)Sc1ccccc1N2CCCN1CCN(CCCCNc2c3ccccc3nc3ccccc23)CC1 — within 0.2 log units, 6.52
- COc1ccc2nc3cc(Cl)ccc3c(NCCCN3CCN(CCCN(c4ccccc4)c4ccccc4)CC3)c2c1 — within 0.2 log units, 6.55
- COc1ccc2nc3cc(Cl)ccc3c(NCCCCN3CCN(CCCN(c4ccccc4)c4ccccc4)CC3)c2c1 — within 0.2 log units, 6.60
- COc1ccc2nc3cc(Cl)ccc3c(NCCCN3CCN(CCCN4c5ccccc5Sc5ccccc54)CC3)c2c1 — within 0.2 log units, 6.70
- COc1ccc2nc3cc(Cl)ccc3c(NCCN3CCN(CCCN(c4ccccc4)c4ccccc4)CC3)c2c1 — within 0.2 log units, 6.54
- c1ccc2c(c1)CCc1ccccc1N2CCCN1CCN(CCCCNc2c3ccccc3nc3ccccc23)CC1 — within 0.2 log units, 6.82
- c1ccc(N(CCCN2CCN(CCCNc3c4ccccc4nc4ccccc34)CC2)c2ccccc2)cc1 — 0.28 log units higher, 6.92
- COc1ccc2nc3cc(Cl)ccc3c(NCCCN3CCN(CCCN4c5ccccc5CCc5ccccc54)CC3)c2c1 — within 0.2 log units, 6.59
- COc1ccc2nc3cc(Cl)ccc3c(NCCCCN3CCN(CCCN4c5ccccc5CCc5ccccc54)CC3)c2c1 — 0.46 log units higher, 7.10
- c1ccc2c(c1)CCc1ccccc1N2CCCN1CCN(CCCNc2c3ccccc3nc3ccccc23)CC1 — the same, 6.64
- c1ccc(N(CCCN2CCN(CCNc3c4ccccc4nc4ccccc34)CC2)c2ccccc2)cc1 — 0.48 log units higher, 7.12
- c1ccc2c(c1)Sc1ccccc1N2CCCN1CCN(CCNc2c3ccccc3nc3ccccc23)CC1 — 0.21 log units lower, 6.43
- COc1ccc2nc3cc(Cl)ccc3c(NCCCCN3CCN(CCCN4c5ccccc5Sc5ccccc54)CC3)c2c1 — within 0.2 log units, 6.46
- c1ccc2c(c1)Sc1ccccc1N2CCCN1CCN(CCCNc2c3ccccc3nc3ccccc23)CC1 — 0.21 log units higher, 6.85
- COc1ccc2nc3cc(Cl)ccc3c(NCCN3CCN(CCCN4c5ccccc5CCc5ccccc54)CC3)c2c1 — 0.40 log units lower, 6.24
- c1ccc2c(c1)CCc1ccccc1N2CCCN1CCN(CCNc2c3ccccc3nc3ccccc23)CC1 — 1.06 log units higher, 7.70
- COc1ccc2nc3cc(Cl)ccc3c(NCCN3CCN(CCCN4c5ccccc5Sc5ccccc54)CC3)c2c1 — 0.56 log units lower, 6.08
- CN(C)CCCN1c2ccccc2CCc2ccccc21 [IMIPRAMINE] — 1.34 log units lower, 5.30
- CCN(CC)CCCC(C)Nc1c2ccc(Cl)cc2nc2ccc(OC)cc12 (stereo not drawn) [QUINACRINE] — within 0.2 log units, 6.52

— ChEMBL document CHEMBL1137313, “A chimeric ligand approach leading to potent antiprion active acridine derivatives: design, synthesis, and biological investigations” (J Med Chem, 2006)
